From ChEMBL document CHEMBL3244273, “Analgesic activity of novel spiro heterocycles. 2-Amino-7-oxa-3-thia-1-azaspiro[5,5]undec-1-enes and related compounds” (J Med Chem, 1978) come the findings set out here.

Calls of active or inactive are those of the source. Where only a bound is given, the exact number is not on record here.

Series [1] concerns Rattus norvegicus. Briefly: Analgesic activity against po dosed yeast-induced inflamed foot Sprague-Dawley rat model assessed as increase in pain threshold in inflamed paw measured after 2 hrs. As to conditions: Rattus norvegicus, Sprague-Dawley, po, 2 h; read-out: ED50. It counts as functional.
For series [2], the species on record is Rattus norvegicus. Briefly: Antiinflammatory activity against mycobacterial adjuvant-induced arthritis in rat. Format: functional, organism-based.
For a further series, the system named is Mus musculus. Briefly: Analgesic activity in po dosed CF-1 mouse assessed as reduction in phenylquinone-induced writhing responses administered 15 mins prior to phenylquinone challenge. It counts as functional. As to conditions: Mus musculus, CF-1, po; read-out: ED50.
Series [3] can be described thus: Retardation factor of the compound using benzene-ethyl acetate at ratio of 1:1 as solvent system by thin layer chromatography. It counts as physicochemical.
The nature of series [4]: Retardation factor of the compound using benzene-triethylamine at ratio of 9:1 as solvent system by thin layer chromatography. Format: physicochemical.
Series [5] in a line: Acute toxicity in ip dosed CF-1S mouse assessed as mortality measured for 24 hrs. As to conditions: in vivo. It counts as organism-based. The method, boiled down: (§1)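 Male and female CF-1S mice (17-25 g) received the compound suspended in gum acacia solution, orally or intraperitoneally, in groups of six to ten per dose level. Mortality was followed for 24 h after ip dosing and for 5 days after oral dosing. LD50 was calculated by the Miller-Tainter method.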

Series [6] concerns Rattus norvegicus. Briefly: Analgesic activity in po dosed Sprague-Dawley rat by tail flick assay. It counts as functional. In general terms: Thermal pain tests record how soon the animal reacts.
Series [7] in a line: Acute toxicity in po dosed CF-1S mouse assessed as mortality measured for 5 days. As to conditions: in vivo. It counts as organism-based. The method, boiled down: as §1

As usually defined, the ED50 is the midpoint of the dose-response relation. In the case of `c1ccc(CNC2=NC3(CCCCO3)CCS2)cc1` (racemic), the results for the ED50 in the series with Rattus norvegicus [1] and in the series on Mus musculus were more than 100 mg/kg and more than 200 mg/kg, respectively. Also, the outcome in the series listed under Rattus norvegicus [2] was inactive. In addition, the Rf is recorded as 0.15 in series [3] and 0.5 in series [4].

In general, LD50 refers to the dose at which mortality reaches 50%. For the compound `NC1=NC2(CCCCO2)CCS1.O=C(O)/C=C\C(=O)O` (racemic), the 50% lethal dose (LD50) at 24 h in series [5] was found to be 33 mg/kg. Besides, the median effective dose (ED50) in the series with Rattus norvegicus [6] came to 12 mg/kg; with Rattus norvegicus [1], 0.6 mg/kg; in the series with Mus musculus, 3.6 mg/kg. For the same compound, the result in the series listed under Rattus norvegicus [2] was inactive. For the same compound, the LD50 at 120 h in series [7] came to 120 mg/kg.
